13 compounds from ChEMBL document CHEMBL4330067, “Synthesis and mechanistic studies of diketo acids and their bioisosteres as potential antibacterial agents” (Eur J Med Chem, 2019) can be followed below.

Assay [1] in a line: Inhibition of Mycobacterium tuberculosis methionine aminopeptidase 1C using Met-AMC as substrate by Dixon method.
Assay [2] in a line: Inhibition of human methionine aminopeptidase 1B using Met-AMC as substrate by Dixon method. The method, boiled down: (§1)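 Purified MetAP at 4 µM in 50 mM HEPES with 150 mM KCl and CoCl2 at 3 molar equivalents of enzyme. pH 7.5 for SpMetAP1a and EfMetAP1a, pH 8.0 for HsMetAP1b. Substrate L-Met-AMC at 50, 100 and 150 µM. Compounds (10 mM DMSO stocks) tested over 1 to 120 µM for % inhibition; Ki by Dixon method.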

The test system of assay [3] is Streptococcus pneumoniae. As to the kind of experiment: Antibacterial activity against Streptococcus pneumoniae MTCC 655 after 24 hrs by broth dilution assay. It counts as functional. Particulars: MTCC 655, 24 h. The method, boiled down: (§2)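 Broth dilution per NCCLS in nutrient broth, serial dilutions 1000 to 7.8 µg/mL, DMSO below 4% final. Inoculum approx. 2.5×10⁶ cells/mL, 37 °C with shaking at 150 rpm for 24 h. MIC taken as the lowest concentration with no visible growth. Ciprofloxacin served as positive control.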
In general terms: In broth dilution the organism is exposed to a series of concentrations in liquid medium.

Assay [4] has as its system Streptococcus pneumoniae. Nature of the assay: Inhibition of Streptococcus pneumoniae methionine aminopeptidase 1A at 100 uM using Met-AMC as substrate relative to control. The method, boiled down: as §1
Assay [5] deals with Enterococcus faecalis. Nature of the assay: Antibacterial activity against Enterococcus faecalis MTCC 439 after 24 hrs by broth dilution assay. It counts as functional. Particulars: MTCC 439, 24 h. The method, boiled down:
as §2

The subject of a further assay is Pseudomonas aeruginosa. As to the kind of experiment: Antibacterial activity against Pseudomonas aeruginosa MTCC 2453 after 24 hrs by broth dilution assay. It counts as functional. The conditions noted are these: MTCC 2453, 24 h. In short, it runs like this:
as §2

Assay [6] deals with Mycobacterium tuberculosis. As to the kind of experiment: Inhibition of Mycobacterium tuberculosis methionine aminopeptidase 1C at 100 uM using Met-AMC as substrate relative to control. In short, it runs like this:
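Purified MtMetAP1c (4 µM) in 50 mM Hepes pH 7.5 with 150 mM KCl and CoCl2 at three molar equivalents of enzyme. Substrate was L-Met-AMC at 50, 100 or 150 µM. Compounds came from 10 mM DMSO stocks. Percent inhibition was taken against the uninhibited control.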

The subject of assay [7] is Enterococcus faecalis. As to the kind of experiment: Inhibition of Enterococcus faecalis methionine aminopeptidase 1A at 100 uM using Met-AMC as substrate relative to control. The method, boiled down:
as §1

A further assay has as its system Klebsiella pneumoniae. Nature of the assay: Antibacterial activity against Klebsiella pneumoniae ATCC 700603 after 24 hrs by broth dilution assay. Type of assay: functional. Particulars: Klebsiella pneumoniae, 700603, 24 h. In short, it runs like this: as §2
The species named for a further assay is Homo sapiens. Nature of the assay: Inhibition of human methionine aminopeptidase 1B at 100 uM using Met-AMC as substrate relative to control. The method, boiled down: as §1
In a further assay the test system is Salmonella typhimurium. As to the kind of experiment: Antibacterial activity against Salmonella typhimurium MTCC 3224 after 24 hrs by broth dilution assay. Particulars: Salmonella enterica, MTCC 3224, 24 h. Type of assay: functional, Salmonella enterica subsp. enterica serovar Typhimurium. In short, it runs like this:
as §2

A short description of assay [8]: Inhibition of Streptococcus pneumoniae methionine aminopeptidase 1A using Met-AMC as substrate by Dixon method. In short, it runs like this:
as §1

A further assay deals with Escherichia coli. As to the kind of experiment: Antibacterial activity against Escherichia coli ATCC 25922 after 24 hrs by broth dilution assay. It counts as functional. Particulars: ATCC 25922, 24 h. In short, it runs like this: as §2

pKi: −log10 of the molar value. Converted amounts (≈) assume the structure as drawn.

Turning to `CCOC(=O)/C(O)=C/C(=O)c1ccccc1C`, the negative logarithm of the Ki (pKi) (commonly the Ki on a negative log10 scale, so that one unit is a factor of ten) in assay [1] was 4.43; in [2] it was 4.13; in [8] it was 4.01. In addition, the minimal inhibitory concentration (MIC) (commonly the smallest concentration in the dilution series that meets the test's criterion for growth inhibition) was 250 mg/L (≈ 1070 µM) in the assay with Streptococcus pneumoniae [3]; 250 mg/L (≈ 1070 µM) in the assay with Enterococcus faecalis [5]; 1000 mg/L (≈ 4270 µM) with Pseudomonas aeruginosa; 1000 mg/L (≈ 4270 µM) against Klebsiella pneumoniae; 1000 mg/L (≈ 4270 µM) in the assay with Salmonella typhimurium; 250 mg/L (≈ 1070 µM) with Escherichia coli. In addition, the inhibition (in general, how much of the control response was suppressed) with Streptococcus pneumoniae [4] was determined as 50.3%; in assay [6], 55.8%; with Enterococcus faecalis [7], 43.5%; in the assay listed under Homo sapiens it was 61.4%.

`COC(=O)[C@@H](C)NC(=O)c1cc(-c2ccc(Cl)cc2)no1` showed a negative logarithm of the Ki (pKi) in [1] of 3.87. The inhibition came out at 43.8% with Streptococcus pneumoniae [4], 53.2% in assay [6], 15.4% in the assay with Enterococcus faecalis [7] and 43.1% in the assay filed under Homo sapiens.

Turning to `O=C(O)c1cc(-c2ccc(Cl)cc2)no1`, in assay [1], the pKi was 4.14. Further, the inhibition with Streptococcus pneumoniae [4] was determined as 39.7%; in assay [6] it was 58.2%; in the assay with Enterococcus faecalis [7], 20%; in the assay listed under Homo sapiens, 43.9%.

For `COC(=O)[C@@H](C)NC(=O)c1cc(-c2oc3ccc(Br)cc3c2C)no1`, the figures for the inhibition in the assay on Streptococcus pneumoniae [4], with Enterococcus faecalis [7] and in the assay filed under Homo sapiens were 36.5%, 18.8% and 45.1%, respectively.

Regarding `Cc1c(-c2cc(C(=O)O)on2)oc2ccc(Br)cc12`, the inhibition with Streptococcus pneumoniae [4] was determined as 43.2%; in assay [6], 39.1%; in the assay with Enterococcus faecalis [7] it was 40.3%; in the assay listed under Homo sapiens, 47.3%.

`CCOC(=O)c1cc(-c2ccccc2C)no1` gave a pKi in [2] of 3.91. For the same compound, the inhibition in the assay with Streptococcus pneumoniae [4] is 41.4%; in [6], 47.1%; in the assay on Enterococcus faecalis [7], 27.6%; in the assay filed under Homo sapiens it was 48.9%.

In turn, `C[C@@H](NC(=O)c1cc(-c2ccc(Cl)cc2)no1)C(=O)O` showed a pKi in assay [1] of 4.02. In addition, the inhibition is 43.7% with Streptococcus pneumoniae [4], 51.7% in assay [6], 23.6% with Enterococcus faecalis [7] and 47.2% in the assay listed under Homo sapiens.

`Cc1ccccc1-c1cc(C(=O)O)on1` had a negative logarithm of the Ki (pKi) in assay [2] of 3.98. The inhibition in the assay on Streptococcus pneumoniae [4] stood at 42.4%; in [6] it was 43.7%; with Enterococcus faecalis [7], 32%; in the assay filed under Homo sapiens, 49%.

The compound `Cc1ccccc1-c1cc(C(=O)N[C@H](C)C(=O)O)on1` gave a pKi in assay [2] of 4.06. The inhibition came to 44.6% in the assay on Streptococcus pneumoniae [4], 40.9% in assay [6], 43.4% in the assay on Enterococcus faecalis [7] and 50.2% in the assay filed under Homo sapiens.

For the compound `CCOC(=O)c1cc(-c2oc3ccc(Br)cc3c2C)no1`, the inhibition in the assay with Streptococcus pneumoniae [4] is 40.6%; in assay [6], 41.3%; in the assay on Enterococcus faecalis [7], 21.1%; in the assay listed under Homo sapiens, 43.6%.

In the case of `COC(=O)[C@@H](C)NC(=O)c1cc(-c2ccccc2C)no1`, the negative-log Ki (pKi) in [2] was 3.86. The inhibition was determined as 37% with Streptococcus pneumoniae [4], 45.9% in [6], 24.9% with Enterococcus faecalis [7] and 51.1% in the assay listed under Homo sapiens.

As to `Cc1c(-c2cc(C(=O)N[C@H](C)C(=O)O)on2)oc2ccc(Br)cc12`, the pKi in [2] was 5.51. The MIC against Streptococcus pneumoniae [3] was 250 mg/L (≈ 636 µM); in the assay with Enterococcus faecalis [5], 125 mg/L (≈ 318 µM); with Pseudomonas aeruginosa, 1000 mg/L (≈ 2540 µM); against Klebsiella pneumoniae, over 1000 mg/L; against Salmonella typhimurium, 500 mg/L (≈ 1270 µM); with Escherichia coli it was 500 mg/L (≈ 1270 µM). The inhibition in the assay with Streptococcus pneumoniae [4] amounted to 42.8%; in assay [6] it was 33.2%; in the assay on Enterococcus faecalis [7], 34.6%; in the assay listed under Homo sapiens, 93.4%.

As for `CCOC(=O)c1cc(-c2ccc(Cl)cc2)no1`, the values for the negative logarithm of the Ki (pKi) in assay [1] and in assay [2] were 3.82 and 3.79, respectively. The MIC was 1000 mg/L (≈ 3970 µM) with Streptococcus pneumoniae [3]; 500 mg/L (≈ 1990 µM) in the assay on Enterococcus faecalis [5]; 500 mg/L (≈ 1990 µM) in the assay with Pseudomonas aeruginosa; 1000 mg/L (≈ 3970 µM) in the assay on Klebsiella pneumoniae; over 1000 mg/L against Salmonella typhimurium; 500 mg/L (≈ 1990 µM) in the assay with Escherichia coli. For the same compound, the inhibition in the assay on Streptococcus pneumoniae [4] was 40.3%; in assay [6], 47.4%; in the assay with Enterococcus faecalis [7], 19.4%; in the assay listed under Homo sapiens, 66.3%.
